The source made the active and inactive calls. No cut-off for these calls is given here. Square brackets hold non-standard residues; d marks the D form. Peptide text beside a SMILES is read from it. * marks the point of attachment. dPhg = N[C@@H](C(=O)O)c1ccccc1; Bz = O=C(c1ccccc1)*
What was measured:
dengue virus type 2 [1] = experiment: Inhibition of Dengue virus serotype-2 NS2B-NS3 protease using 2-Abz-Nle-Lys-Arg-Arg-Ser-(3-NO2)-Tyr-NH2 as substrate at 50 uM preincubated with protein for 15 mins followed by substrate addition measured for 15 mins by FRET assay
West Nile virus [2] = experiment: Inhibition of West Nile virus NS2B-NS3 protease using 2-Abz-Gly-Leu-Lys-Arg-Gly-Gly-[…]-Tyr-NH2 as substrate at 50 uM preincubated with protein for 15 mins followed by substrate addition measured for 15 mins by FRET assay
In short: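 Linked WNV NS2B-NS3 protease (150 nM) was preincubated 15 min with inhibitor (50 μM final) in 50 mM Tris-HCl pH 9, 10% ethylene glycol, 0.0016% Brij 58. […] Percent inhibition was taken from the slope relative to the no-inhibitor control, in triplicate.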

[3] = Inhibition of West Nile virus NS2B-NS3 protease using 2-Abz-Gly-Leu-Lys-Arg-Gly-Gly-[…]-Tyr-NH2 as substrate preincubated with protein for 15 mins followed by substrate addition measured for 15 mins by FRET assay
In short: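 WNV NS2B-NS3 linked construct at 75 nM (40 nM in one case) in pH 9 Tris buffer, preincubated 15 min with eight inhibitor concentrations (ranges 0–1 up to 0–50 μM). Substrate was 50 μM, with FRET readout over 15 min. IC50 was fitted from triplicates.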

[4] = Inhibition of Dengue virus serotype-2 NS2B-NS3 protease using 2-Abz-Nle-Lys-Arg-Arg-Ser-(3-NO2)-Tyr-NH2 as substrate preincubated with protein for 15 mins followed by substrate addition measured for 15 mins by FRET assay; design: species or system dengue virus type 2
In short: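 DENV-2 NS2B-NS3 linked construct at 30 nM (15 nM in some cases), same pH 9 Tris buffer, 15 min preincubation and FRET read-out. Eight inhibitor concentrations spanned 0–1, 0–2, 0–6 or 0–50 μM, with substrate at 50 μM. IC50 was fitted from triplicates.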

dengue virus type 2 [5] = experiment: Antiviral activity against Dengue virus serotype-2 infected in African green monkey Vero cells after 7 days by virus yield reduction assay; format: functional, organism-based
[6] = Cytotoxicity against human HuH7 cells infected with Dengue virus serotype-2 assessed as cell viability after 48 hrs by Cell-Titer-Glo luminescent viability assay; format: cell-based, Huh-7
In short: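 Huh-7 cells (10^4/well) were seeded in DMEM + 10% FBS overnight, then infected with WT DENV-2 (MOI 1) in the presence of compound, triplicate per concentration. After 48 h at 37 °C, medium was replaced with fresh DMEM and viability was read by CellTiter-Glo luminescence. CC50 was determined.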

[7] = target: Prothrombin (Homo sapiens) (UniProt P00734); experiment: Inhibition of thrombin (unknown origin) using Boc-Val-Pro-Arg-AMC as substrate at 25 uM preincubated with protein for 15 mins followed by substrate addition measured for 10 mins by continuous fluorimetric assay relative to control
dengue virus type 2 [8] = experiment: Inhibition of Dengue virus serotype-2 NS2B-NS3 protease using 2-Abz-Nle-Lys-Arg-Arg-Ser-(3-NO2)-Tyr-NH2 as substrate preincubated with protein for 15 mins followed by substrate addition measured for 15 mins by FRET assay relative to Bz-Lys-Arg-Phg-NH2
Trypsin (Homo sapiens) = Trypsin (Homo sapiens) (UniProt P07477+P07478+P35030); experiment: Inhibition of trypsin (unknown origin) using Boc-Val-Pro-Arg-AMC as substrate at 25 uM preincubated with protein for 15 mins followed by substrate addition by continuous fluorimetric assay relative to control
[9] = Retention time of compound by RP-HPLC analysis; format: physicochemical
West Nile virus [10] = experiment: Inhibition of West Nile virus NS2B-NS3 protease using 2-Abz-Gly-Leu-Lys-Arg-GlyGly-[…]-Tyr-NH2 as substrate preincubated with protein for 15 mins followed by substrate addition measured for 15 mins by FRET assay relative to Bz-Lys-Arg-Phg-NH2
[11] = Permeability of compound assessed as compound mass retention after 5 hrs by PAMPA; format: ADME
In short: (§1)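 Precoated PAMPA plates were equilibrated 1 h at room temperature. Donor wells received 200 μM compound in PBS, in triplicate, and acceptor wells received PBS. After 5 h at room temperature, donor and acceptor concentrations were quantified by RP-HPLC UV at 254 nm against six-point calibration curves (10–200 μM). Pe and mass retention were calculated by literature formulas.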

[12] = Permeability of compound after 5 hrs by PAMPA; format: ADME; settings: read-out: permeability; in short: as §1
[13] = Cytotoxicity against human HuH7 cells infected with West Nile virus assessed as cell viability after 48 hrs by Cell-Titer-Glo luminescent viability assay; format: cell-based, Huh-7
In short: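 Huh-7 cells (10^4/well, DMEM + 10% FBS, overnight) were infected with WT WNV (MOI 0.1) alongside compound, each concentration in triplicate. After 48 h at 37 °C, fresh DMEM was added and viability was measured by CellTiter-Glo luminescence. CC50 was determined.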

West Nile virus [14] = experiment: Antiviral activity against West Nile virus infected in human HuH7 cells after 3 days by virus yield reduction assay; format: functional, organism-based; settings: Huh-7, 72 h
[15] = Selectivity index, ratio of CC50 for African green monkey Vero cells to EC50 for Dengue virus serotype-2 infected in African green monkey Vero cells; format: toxicity, cell-based; settings: read-out: Ratio CC50/EC50
[16] = Half life in Sprague-Dawley rat liver microsomes incubated for 30 mins by UV-HPLC method; format: ADME
In short: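 Pooled male rat liver microsomes (0.2 mg/mL protein) with NADPH (10 mM) in DPBS were preincubated 15 min at 37 °C. Compound (100 μM) was added and incubated at 37 °C; aliquots were taken at 0, 2, 5, 10, 20 and 30 min. Samples were quenched with equal-volume acetonitrile, chilled and centrifuged, and parent remaining was quantified by RP-HPLC UV against reference peak areas. Testosterone served as positive control.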

West Nile virus [17] = experiment: Competitive inhibition of West Nile virus NS2B-NS3 protease in presence of aprotinin by fluorescence displacement assay based Cheng-Prusoff plot
West Nile virus [18] = experiment: Inhibition of West Nile virus NS2B-NS3 protease at 0 to 48 uM incubated for 1 hr by tryptophan quenching assay
dengue virus type 2 [19] = experiment: Competitive inhibition of Dengue virus serotype-2 NS2B-NS3 protease in presence of aprotinin by fluorescence displacement assay based Cheng-Prusoff plot
dengue virus type 2 [20] = experiment: Inhibition of Dengue virus serotype-2 NS2B-NS3 protease at 0 to 48 uM incubated for 1 hr by tryptophan quenching assay

| SMILES | inhibition (dengue virus type 2 [1]) [%] | inhibition (West Nile virus [2]) [%] | IC50 [3] [nM] | IC50 [4] [nM] | EC50 (dengue virus type 2 [5]) [nM] | CC50 at 48 h [6] [nM] | inhibition [7] | inhibition (Trypsin (Homo sapiens)) | Retention_time [9] [min] | other results |
| --- | --- | --- | --- | --- | --- | --- | --- | --- | --- | --- |
| N=C(N)NCCC[C@@H](NC(=O)[C@@H](CCCCN)NC(=O)c1ccccc1)C(=O)N[C@H](C(N)=O)c1ccc(OCc2ccccc2)cc1 | 23.5 | 64 | – | – | – | – | – | – | – | – |
| N=C(N)NCCC[C@H](NC(=O)[C@H](CCCCN)NC(=O)c1ccccc1)C(=O)N[C@@H](C(N)=O)c1ccc(OCc2ccccc2)cc1 | 77 | 91.7 | – | – | – | – | – | – | – | – |
| NCCCC[C@H](NC(=O)c1ccccc1)C(=O)N[C@@H](C(N)=O)c1ccc(OCc2ccccc2)cc1 | 16.4 | 11.4 | – | – | – | – | – | – | – | – |
| N=C(N)NCCC[C@H](NC(=O)c1ccccc1)C(=O)N[C@@H](CCCCN)C(=O)N[C@@H](C(N)=O)c1ccccc1 (Bz-Arg-Lys-[dPhg]-NH2) | 99.3 | 99 | 3780 | 3790 | – | – | – | – | – | – |
| N=C(N)NCCC[C@H](NC(=O)c1ccccc1)C(=O)N[C@@H](CCCCN)C(=O)N[C@@H](C(N)=O)c1ccc(OCc2ccccc2)cc1 | 100 | 101 | 728 | 367 | 7940 | > 100000 | < 30% | inactive | 2.83 | fold change (FC) (dengue virus type 2 [8]): 9; Ki [3]: 536 nM; fold change (FC) (West Nile virus [10]): 80; Ki [4]: 307 nM |
| N=C(N)NCCC[C@@H](NC(=O)c1ccccc1)C(=O)N[C@H](CCCCN)C(=O)N[C@H](C(N)=O)c1ccc(OCc2ccccc2)cc1 | 29.4 | 71.3 | – | – | – | – | – | – | – | – |
| N=C(N)NCCC[C@H](NC(=O)c1ccccc1)C(=O)N[C@@H](CCCCN)C(=O)N[C@@H](C(N)=O)c1ccc(O)cc1 | 98 | 75.1 | – | 2030 | – | – | – | – | – | – |
| N=C(N)NCCC[C@H](NC(=O)c1cc2sccc2s1)C(=O)N[C@@H](CCCCN)C(=O)N[C@@H](C(N)=O)c1ccc(OCc2c(Cl)cccc2Cl)cc1 | – | 99.2 | 785 | 158 | 5330 | 34300 | inactive | inactive | 3.28 | – |
| CC(C)(C)c1ccc(COc2ccc([C@@H](NC(=O)[C@H](CCCCN)NC(=O)[C@H](CCCNC(=N)N)NC(=O)c3ccc(Cl)s3)C(N)=O)cc2)cc1 | – | 91.3 | – | 130 | 7120 | > 100000 | inactive | inactive | 3.34 | permeability [11]: 0.44%; Papp at 5 h [12]: 0.33 ×10⁻⁶ cm/s |
| N=C(N)NCCC[C@H](NC(=O)c1cccs1)C(=O)N[C@@H](CCCCN)C(=O)N[C@@H](C(N)=O)c1ccc(OCc2ccc(Cl)c(Cl)c2)cc1 | – | 98 | 79 | 79 | 4060 | > 100000 | inactive | inactive | 3.22 | CC50 at 48 h [13]: > 100000 nM; EC50 (West Nile virus [14]): 23300 nM; selectivity ratio [15]: > 25 |
| N=C(N)NCCC[C@H](NC(=O)c1ccccc1)C(=O)N[C@@H](C(N)=O)c1ccc(OCc2ccccc2)cc1 | 31 | 27.5 | – | – | – | – | – | – | – | – |
| N=C(N)NCCC[C@H](NC(=O)c1nccs1)C(=O)N[C@@H](CCCCN)C(=O)N[C@@H](C(N)=O)c1ccc(OCc2ccc(C(F)(F)F)cc2)cc1 | – | 100 | 50 | 18 | 20400 | > 100000 | inactive | inactive | 3.11 | CC50 at 48 h [13]: > 100000 nM; EC50 (West Nile virus [14]): 23400 nM; half-life [16]: 0.75 h; inhibition (West Nile virus [17]): Active; inhibition (West Nile virus [18]): Active; Ki [3]: 39 nM; inhibition (dengue virus type 2 [19]): Active; Ki [4]: 12 nM; inhibition (dengue virus type 2 [20]): Active |
| N=C(N)NCCC[C@H](NC(=O)c1ccccc1)C(=O)N[C@@H](CCCCN)C(=O)N[C@H](C(N)=O)c1ccc(OCc2ccccc2)cc1 | 99.9 | 88 | – | 935 | – | – | – | – | – | – |
| N=C(N)NCCC[C@H](NC(=O)c1cc2ccsc2s1)C(=O)N[C@@H](CCCCN)C(=O)N[C@@H](C(N)=O)c1ccc(OCc2ccc(C(F)(F)F)cc2)cc1 | – | 94.2 | – | 203 | 10500 | 48500 | inactive | inactive | 3.39 | – |
| COc1cccc(COc2ccc([C@@H](NC(=O)[C@H](CCCCN)NC(=O)[C@H](CCCNC(=N)N)NC(=O)c3cccs3)C(N)=O)cc2)c1 | – | 99.3 | 231 | 68 | 54600 | > 100000 | inactive | inactive | 2.71 | half-life [16]: 1.55 h |
| N=C(N)NCCC[C@H](NC(=O)c1cccs1)C(=O)N[C@@H](CCCCN)C(=O)N[C@@H](C(N)=O)c1ccc(OCc2ccc(C(F)(F)F)cc2)cc1 | – | 101 | 117 | 28 | 7060 | > 100000 | inactive | inactive | 3.15 | Ki [3]: 93 nM; Ki [4]: 19 nM |
| N=C(N)NCCC[C@H](NC(=O)c1ccc(-c2cccs2)s1)C(=O)N[C@@H](CCCCN)C(=O)N[C@@H](C(N)=O)c1ccc(OCc2ccc(Cl)c(Cl)c2)cc1 | – | 100 | 365 | 215 | 7600 | 40000 | inactive | inactive | 3.6 | permeability [11]: 2.5%; Papp at 5 h [12]: 0.79 ×10⁻⁶ cm/s |
| N=C(N)NCCC[C@H](NC(=O)c1ccccc1)C(=O)N[C@@H](CCCCN)C(=O)N[C@H](C(N)=O)c1ccc(O)cc1 | 96.6 | 79.2 | – | 9700 | – | – | – | – | – | – |
| N=C(N)NCCC[C@H](NC(=O)c1cc2ccccc2s1)C(=O)N[C@@H](CCCCN)C(=O)N[C@@H](C(N)=O)c1ccc(OCc2ccc(C(F)(F)F)cc2)cc1 | – | 98.7 | 604 | 199 | 7060 | 56800 | inactive | inactive | 3.47 | – |
| N=C(N)NCCC[C@@H](NC(=O)[C@@H](CCCCN)NC(=O)c1ccccc1)C(=O)N[C@@H](C(N)=O)c1ccc(OCc2ccccc2)cc1 | 26.8 | 19.9 | – | – | – | – | – | – | – | – |

Reference: ChEMBL document CHEMBL3739314, “Discovery of Nanomolar Dengue and West Nile Virus Protease Inhibitors Containing a 4-Benzyloxyphenylglycine Residue” (J Med Chem, 2015)
